Rtt109 Vps75: inhibitors of C. albicans Rtt109/Vps75 HAT, primary screen, biochemical, ThioGlo CoA-SH fluorescence, plate reader; Histone acetyltransferase RTT109 (Candida albicans (strain SC5314 / ATCC MYA-2876)), …; purified Rtt109/Vps75, 4 h; inhibition, % at 34.9 µM; 330,000 tested, 0.16% active; AID 540336, 2011;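 active = inhibition of at least 50% in every replicate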
CAL PDZ FP-1: untagged CAL PDZ binding inhibitors, primary screen, biochemical, fluorescence polarization, HTS | purified CAL PDZ, TMR-peptide fluorescence polarization, 1 h | Golgi-associated PDZ and coiled-coil motif-containing protein (Homo sapiens), Q9HD26 | 300,000 tested, 0.92% active | inhibition, % at 24.9 µM;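 active = mean inhibition of at least 30% with at least half of replicates also reaching 30%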;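 also: 0% = DMSO neutral control and 100% = excess unlabeled competitor peptide PRC23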
CDK5 inh: inhibitors of human CDK5/p35 kinase, primary screen, biochemical, single concentration; inhibition, % at 10 µM; AID 488839, 2010; 330,000 tested, 0.01% active; Recombinant CDK5/p35, ADP-Glo luminescence, 60 min; Cyclin-dependent kinase 5 (Homo sapiens) + Cyclin-dependent kinase 5 activator 1 (Homo …;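 active = highest replicate inhibition of at least 50% and at least 75% of replicates reaching 50%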;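 also: plate controls were DMSO neutral control for no effect and GW8510 at 10 µM for full effect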
dFosB activator: activators of delta FosB homodimer, primary screen, biochemical, fluorescence polarization, TAMRA-CDK5 oligo, single point | purified delta FosB; percent of positive-control signal above neutral wells | 340,000 tested, 0.99% active | Protein FosB (Mus musculus), P13346 | AID 493131, 2011 | activation, % at 25 µM;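 active = mean activation above about 17%, with every replicate also reaching it, limit read from the data, passing the limit was not always enough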
Target sequence (P13346 whole entry, looked up): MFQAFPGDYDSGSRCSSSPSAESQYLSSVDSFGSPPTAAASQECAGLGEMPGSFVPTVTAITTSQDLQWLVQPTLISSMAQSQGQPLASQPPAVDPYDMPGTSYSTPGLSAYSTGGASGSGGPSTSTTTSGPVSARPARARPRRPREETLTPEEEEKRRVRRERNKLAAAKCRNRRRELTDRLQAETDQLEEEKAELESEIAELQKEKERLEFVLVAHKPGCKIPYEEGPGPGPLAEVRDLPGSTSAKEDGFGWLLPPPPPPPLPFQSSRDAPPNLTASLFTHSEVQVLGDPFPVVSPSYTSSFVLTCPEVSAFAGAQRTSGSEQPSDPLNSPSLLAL
CAL PDZ FP-2: CAL PDZ peptide-binding inhibitors, primary screen, biochemical, fluorescence polarization, Cer-tagged CAL PDZ, HTS; 330,000 tested, 0.02% active; purified CAL PDZ, TMR-peptide fluorescence polarization, 1 h; Golgi-associated PDZ and coiled-coil motif-containing protein (Homo sapiens), Q9HD26; inhibition, % at 20 µM;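 active = highest replicate inhibition of at least 40%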;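 also: plate controls were DMSO neutral control wells for no effect and unlabeled competitor peptide control wells for full effect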
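Read-out basis: mP drop reported as inhibition | Assay system: Tagged CAL PDZ protein CerCALP, purified | Benchmarks: Unlabelled peptide for full inhibition, DMSO wells as neutral | Schedule: 1 h incubation at room temperature before polarization reading | Buffer or medium: Sodium phosphate/NaCl buffer pH 7.4 with TCEP, IgG, Thesit | Doses: Single point, 20 µM | Measured by: Fluorescence polarization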
DYRK1A inh: rat Dyrk1A kinase inhibitors, primary screen, biochemical, single point, plate reader. Dual specificity tyrosine-phosphorylation-regulated kinase 1A (Rattus norvegicus), Q63470. ADP-Glo luminescence, NFATc1 peptide. inhibition, % at 12.5 µM. 310,000 tested, 0.43% active. AID 504441, 2011; in the data active = inhibition above about 50%;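 also: plate controls were vehicle with enzyme for no effect and no enzyme for full effect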
An asterisk follows results filed as active; nt = no result shown. The list is not random: actives were taken first. Their share in the collection is about 2.2%.

SMILES | Rtt109 Vps75 | CAL PDZ FP-1 | CDK5 inh | dFosB activator | CAL PDZ FP-2 | DYRK1A inh
COc1ccc(/C=C/c2nc(N)nc(-c3ccccc3O)n2)cc1OC | 6 | 1 | -2 | 10 | -2 | -3
CC(=O)c1cccc(CN2CCN(CCc3ccccc3)C(CCO)C2)c1 (stereo not given) | 1 | 63* | -1 | -2 | -1 | nt
CC1=C(C(=O)c2ccccc2)C(c2cccc([N+](=O)[O-])c2)NC(=S)N1 (stereo not given) | -4 | 6 | -1 | 3 | 0 | -2
CC1(c2nnc(-c3cccc(Cl)c3)o2)CC(c2cccc([N+](=O)[O-])c2)=NO1 (stereo not given) | -1 | -4 | 0 | -6 | -2 | -8
N#Cc1ccccc1NC(=O)COC(=O)COc1ccccc1[N+](=O)[O-] | -3 | 35* | -1 | 1 | -1 | nt
CN(CC(=O)Nc1cc(Cl)ccc1C#N)C1CCS(=O)(=O)C1 (stereo not given) | 2 | 85* | -6 | 0 | -1 | 3
CC(C)[C@H](NC(=O)c1ccccc1)C(=O)OCC(=O)N1CC2(C)CC1CC(C)(C)C2 (stereo not given in full) | 6 | -2 | -1 | -7 | 4 | -2
COc1cccc(C2(O)CC(C(F)(F)F)=NN2C(=O)c2ccccn2)c1 (stereo not given) | -21 | -3 | -1 | -13 | -2 | -3
CCOC(=O)Cn1c(=O)oc2cc(S(=O)(=O)N(CCN(C)C)Cc3ccccc3)ccc21 | -2 | -2 | 1 | -8 | 0 | 2
c1ccc(Nc2nc(NCC3CCCO3)c3ccccc3n2)cc1 (stereo not given) | 9 | 1 | 0 | -9 | -11 | 16
O=c1cccc2c1c1cc[nH]c3ccc(=O)n2c31 | 4 | 49* | 3 | 0 | -1 | 23
CCNC(=O)NC(=O)c1csc([N+](=O)[O-])c1 | 0 | 41* | -1 | 6 | -1 | 3
Cc1ccccc1-n1c(SCC(=O)N2CCN(c3ccccn3)CC2)nnc1N1CCOCC1 | 10 | -2 | 3 | 1 | -1 | 7
Cc1cccc(NC(=O)C2CCCN(S(=O)(=O)c3ccc4[nH]c(=O)ccc4c3)C2)c1 (stereo not given) | -6 | nt | 2 | 45* | -1 | 7
C/C(CC(=O)Nc1ccccn1)=N\NC(=O)c1cnccn1 | -2 | 12 | -1 | -3 | -1 | -3
COCCN(C(=O)CSc1nnc(-c2ccccc2F)n1C)c1c(N)n(Cc2ccccc2)c(=O)[nH]c1=O | 0 | 45* | -1 | 1 | -1 | nt
Cc1ccc(-c2n[nH]c(=O)c3ccccc23)cc1S(=O)(=O)NCC1CCCO1 (stereo not given) | 7 | nt | 0 | -9 | -2 | 15
O=[N+]([O-])c1cccc(/C=N/Nc2nc(NCc3ccccc3)nc(N3CCOCC3)n2)c1 | -8 | -1 | 0 | 8 | -2 | -6
NC(=O)COc1ccc(/C=N/NS(=O)(=O)c2ccccc2)cc1 | 0 | -6 | -3 | 6 | -2 | 5
CCOC(=O)c1c(NC(=O)CN2CCC(C)CC2)sc(C)c1C | 3 | 45* | -1 | 8 | 11 | 1
CN(Cc1c(C(=O)N/N=C/c2ccc(O)cc2)nnn1-c1nonc1N)C1CCCCC1 | -19 | -2 | 0 | 29* | -3 | 41
CC(=O)c1cccc(NC(=O)c2ccccc2-c2ccccc2C(=O)O)c1 | 1 | -2 | -2 | 0 | 0 | nt
CC(C)(C)S(=O)(=O)c1cnc(-c2ccc(Cl)cc2)nc1N | -15 | -5 | 0 | 6 | 0 | 1
CC(C)(C)NC(=O)NC(=O)CN1c2cccc3cccc(c23)S1(=O)=O | 1 | -3 | -5 | -16 | -2 | 3
FC(F)Oc1ccc(NC(=S)NCc2nc3ccccc3[nH]2)cc1 | 2 | 41* | 0 | -7 | -2 | nt
O=C(OCc1ccc(Br)cc1)c1cccnc1 | 2 | 9 | 3 | -4 | 33 | -2

Source: PubChem BioAssay (Broad Institute)
